{"data": "Measured values gathered from unrelated publications", "target": "Mitogen-activated protein kinase kinase kinase kinase 2 (MAP4K2, Homo sapiens, UniProt Q12851)", "Residues used in one study (Q12851 1-820)": "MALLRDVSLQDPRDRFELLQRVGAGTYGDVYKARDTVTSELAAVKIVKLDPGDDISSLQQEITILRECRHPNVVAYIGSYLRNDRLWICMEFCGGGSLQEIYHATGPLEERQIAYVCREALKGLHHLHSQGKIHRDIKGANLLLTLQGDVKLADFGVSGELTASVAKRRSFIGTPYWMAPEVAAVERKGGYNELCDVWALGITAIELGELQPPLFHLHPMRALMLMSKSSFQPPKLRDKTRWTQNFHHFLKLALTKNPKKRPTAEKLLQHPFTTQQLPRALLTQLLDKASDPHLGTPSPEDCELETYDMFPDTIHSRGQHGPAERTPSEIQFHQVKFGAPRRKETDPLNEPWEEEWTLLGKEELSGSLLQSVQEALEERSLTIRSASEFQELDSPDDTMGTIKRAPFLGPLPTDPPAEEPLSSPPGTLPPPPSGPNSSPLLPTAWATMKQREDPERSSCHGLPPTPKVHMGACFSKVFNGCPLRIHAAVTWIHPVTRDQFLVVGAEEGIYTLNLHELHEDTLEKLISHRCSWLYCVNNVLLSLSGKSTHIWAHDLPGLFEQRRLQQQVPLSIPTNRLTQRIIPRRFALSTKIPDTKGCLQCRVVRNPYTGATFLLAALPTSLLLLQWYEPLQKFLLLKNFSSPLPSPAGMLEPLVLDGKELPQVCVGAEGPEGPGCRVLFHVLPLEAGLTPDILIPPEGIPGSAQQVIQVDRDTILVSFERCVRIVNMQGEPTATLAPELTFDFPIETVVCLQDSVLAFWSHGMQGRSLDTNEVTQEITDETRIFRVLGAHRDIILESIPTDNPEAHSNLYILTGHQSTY", "note": "Each line is one published result; the experiments were not run side by side."}
{"SMILES": "CCN(CC)CCNC(=O)c1c(C)[nH]c(/C=C2\\C(=O)Nc3ccc(F)cc32)c1C", "assay": "enzyme activity, inhibitor", "conditions": "0.3 µM", "measurement": "inhibition", "result": "45%"}
{"SMILES": "CC(C)(C)c1nc(-c2cccc(NS(=O)(=O)c3c(F)cccc3F)c2F)c(-c2ccnc(N)n2)s1", "assay": "enzyme activity, inhibitor, radiometric", "conditions": "1 µM", "measurement": "remaining activity", "result": "115%"}
{"SMILES": "COc1cc2ncnc(Nc3ccc(F)c(Cl)c3)c2cc1OCCCN1CCOCC1", "assay": "cell-free assay", "conditions": "0.5 µM", "measurement": "remaining signal", "result": "104%"}
{"SMILES": "COc1cc2ncnc(Nc3ccc(Oc4ccccc4)c(C)c3C)c2cc1OC", "assay": "enzyme activity, inhibitor", "conditions": "1 µM", "measurement": "inhibition", "result": "0%"}
{"SMILES": "O=c1nc(-c2ccccn2)sc2ccccc12", "assay": "binding, competition with immobilised ligand", "conditions": "1 µM", "measurement": "remaining binding", "result": "100%"}
{"SMILES": "CN1CCN(C(=O)c2ccc3cc(CCNc4ccnc5ccc(C#N)cc45)ccc3c2)CC1", "assay": "binding, competition with immobilised ligand", "conditions": "2 µM", "measurement": "inhibition", "result": "> 35%"}
{"SMILES": "CSc1cccnc1N1CCN(Cc2nc3ccccc3[nH]2)CC1", "assay": "cell-free assay, competition with immobilised ligand", "conditions": "1 µM", "measurement": "remaining binding", "result": "100%"}
{"SMILES": "CNC(=O)c1cc(Oc2ccc(NC(=O)Nc3ccc(Cl)c(C(F)(F)F)c3)cc2)ccn1", "assay": "enzyme activity, inhibitor", "conditions": "0.3 µM", "measurement": "inhibition", "result": "5%"}
{"SMILES": "COc1cc(Nc2cnc(C#N)c(O[C@H](C)CN(C)C)n2)ncc1-c1cnn(C)c1", "assay": "enzyme activity, inhibitor, radiometric", "conditions": "10 µM", "measurement": "remaining activity", "result": "56%"}
{"SMILES": "CC(C)(O)[C@H]1CC[C@H](Nc2ccc3ncc(-c4cccc(C(F)(F)F)c4)n3n2)CC1", "assay": "enzyme activity, inhibitor", "conditions": "1 µM", "measurement": "remaining activity", "result": "94.6%"}
{"SMILES": "Cc1ccc(Nc2nccc(N(C)c3ccc4c(C)n(C)nc4c3)n2)cc1S(N)(=O)=O", "assay": "enzyme activity, inhibitor", "conditions": "10 µM", "measurement": "inhibition", "result": "83%"}
{"SMILES": "O=C(O)[C@H]1[C@H](Cn2nnc3ccccc3c2=O)CC[C@@H]1C(=O)c1ccc(OCCC2CCOCC2)cc1", "assay": "cell-free assay, competition with immobilised ligand", "conditions": "1 µM", "measurement": "remaining binding", "result": "100%"}
{"SMILES": "O=C(Nc1cnn(-c2csc(C(=O)NC3COC3)c2)c1)Nc1c(F)cccc1Cl", "assay": "enzyme activity, inhibitor", "conditions": "5 µM", "measurement": "remaining activity", "result": "95.3%"}
{"SMILES": "COc1cc(Nc2c(C#N)cnc3cc(OCCCN4CCN(C)CC4)c(OC)cc23)c(Cl)cc1Cl", "assay": "cell-free assay", "conditions": "0.5 µM", "measurement": "remaining signal", "result": "3.16%"}
{"SMILES": "COc1ccc2c(O[C@@H]3C[C@H]4C(=O)N[C@]5(C(=O)O)CC5/C=C\\CCCCC[C@H](NC(=O)OC5CCCC5)C(=O)N4C3)cc(-c3csc(NC(=O)C(C)C)n3)nc2c1C (some centres unmarked)", "assay": "cell-free assay, competition with immobilised ligand", "conditions": "1 µM", "measurement": "remaining binding", "result": "100%"}
{"SMILES": "CCCOc1ccc(OC)c(F)c1C(=O)c1ccc(C(=O)N[C@@H]2CNC[C@H]2NC(=O)c2ccc3[nH]ncc3c2)cc1", "assay": "enzyme activity, inhibitor", "conditions": "10 µM", "measurement": "remaining activity", "result": "61%"}
{"SMILES": "c1ccc(N2CCN(Cc3nc4ccccc4[nH]3)CC2)nc1", "assay": "binding, competition with immobilised ligand", "conditions": "1 µM", "measurement": "remaining binding", "result": "100%"}
{"SMILES": "FC(F)c1nc2ccccc2n1-c1nc(N2CCOCC2)nc(N2CCOCC2)n1", "assay": "enzyme activity, inhibitor", "conditions": "10 µM", "measurement": "remaining activity", "result": "104%"}
{"SMILES": "Cc1ccc(NC(=O)c2ccc(C)c(C(F)(F)F)c2)cc1C#Cc1nn(C2CCC(O)CC2)c2ncnc(N)c12 (centres unmarked)", "assay": "cell-free assay", "conditions": "10 µM", "measurement": "remaining signal", "result": "49%"}
{"SMILES": "CN1CC(Oc2cnc(C#N)cc2-c2ccn3nc(NC(=O)C4CC4)cc3c2)C1", "assay": "enzyme activity, inhibitor", "conditions": "1 µM", "measurement": "inhibition", "result": "2%"}
{"SMILES": "CCc1ccccc1C(=O)Nc1n[nH]c2c(C)c(F)c(C3C(C#N)=C(C)N(C)C(C)=C3C#N)cc12", "assay": "cell-free assay, competition with immobilised ligand", "conditions": "1 µM", "measurement": "remaining binding", "result": "100%"}
{"SMILES": "Cn1c(=O)n(-c2ccc(C(C)(C)C#N)cc2)c2c3cc(-c4cnc5ccccc5c4)ccc3ncc21", "assay": "enzyme activity, inhibitor", "conditions": "10 µM", "measurement": "remaining activity", "result": "12%"}
{"SMILES": "CC(C)(O)c1cncc(-c2nc3ccc(F)cc3n2C2CC2)c1", "assay": "cell-free assay, competition with immobilised ligand", "conditions": "1 µM", "measurement": "remaining binding", "result": "98%"}
{"SMILES": "CCN(CC)c1ccc(C2=NNC(=O)CC2C)cc1[N+](=O)[O-] (centres unmarked)", "assay": "enzyme activity, inhibitor", "conditions": "10 µM", "measurement": "remaining activity", "result": "97%"}
{"SMILES": "O=C(Nc1cccnn1)N1CCC(=Cc2cccc(Oc3ccc(C(F)(F)F)cn3)c2)CC1", "assay": "cell-free assay, competition with immobilised ligand", "conditions": "1 µM", "measurement": "remaining binding", "result": "100%"}
{"SMILES": "FC(F)(F)Oc1cccc(-c2cnc3ccc(-c4ccncc4)nn23)c1", "assay": "enzyme activity, inhibitor, radiometric", "conditions": "1 µM", "measurement": "activity vs control", "result": "37%"}
